pIC50: −log10 of the molar value.
What was measured:
MT4 [1] = assay: Cytotoxicity against MT4 cells; type: functional; conditions: Homo sapiens
MT4 [2] = assay: Inhibition of CD4 antigen expression in MT4 cells; type: functional, cell-based; conditions: Homo sapiens; for pIC50: read-out: IC50; for IC50: read-out: Log IC50 (converted)
Summary of the method: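 MT-4 cells were labelled with FITC-conjugated anti-CD4 mAb to read surface CD4 by mean fluorescence intensity. IC50 is the concentration giving 50% loss of cell-surface CD4. Top concentrations tested were 15 or 75 µM. Where 50% reduction was not reached, the value is reported as a lower limit based on the highest concentration used.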

[3] = system: Human immunodeficiency virus 1; assay: Antiviral activity against HIV1 NL4.3 in MT4 cells; type: functional, organism-based; conditions: Human immunodeficiency virus 1, NL4.3, MT4

SMILES | CC50 (MT4 [1]) | pIC50 (MT4 [2]) | IC50 (MT4 [2]) | pIC50 [3]
C=C1CN(S(=O)(=O)c2ccc(OC)cc2)CCCN(CCC(C)C)CCCN(S(=O)(=O)c2ccc(OC)cc2)C1 | 53 µM | 6.54 | 0.288 µM | 6.20
C=C1CN(S(=O)(=O)c2ccc(Br)cc2)CCCN(C(=O)OCC)CCCN(S(=O)(=O)c2ccc(Br)cc2)C1 | 29 µM | 4.91 | 12.3 µM | 
C=C1CN(S(=O)(=O)c2ccc(OC)cc2)CCCNCCCN(S(=O)(=O)c2ccc(OC)cc2)C1 | 43 µM | 5.28 | 5.25 µM | 5.20
C=C1CN(S(=O)(=O)c2ccc(C)cc2)CCCN(CC2CCCCC2)CCCN(S(=O)(=O)c2cccc3c(N(C)C)cccc23)C1 | 49 µM | 6.21 | 0.617 µM | 5.74
C=C1CN(S(=O)(=O)c2ccc(OC)cc2)CCCN(Cc2ccccc2)CCCN(S(=O)(=O)c2ccc(OC)cc2)C1 | 26 µM | 6.66 | 0.219 µM | 6.21
C=C1CN(S(=O)(=O)c2ccc(C)cc2)CCCN(Cc2ccccc2)CCCN(S(=O)(=O)c2cccc3c(N(C)C)cccc23)C1 | > 75 µM | 5.89 | 1.29 µM | 5.02
